A short description of experiment [1]: Growth inhibition of human Hs 578T cells assessed as cell growth at 10 uM after 48 hrs by sulforhodamine B assay. The format is functional. As to conditions: read-out: Activity. In a few lines: (§1)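 NCI-60 single-dose screen at 10 µM: cells in RPMI 1640 with 5% FBS, preincubated 24 h, then exposed 48 h at 37 °C. TCA fixation (16% final for suspension cells), SRB staining, absorbance 515 nm. Percent growth relative to time-zero and untreated control plates; negative values indicate cell kill.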

The subject of experiment [2] is CAKI-1. Nature of the experiment: Growth inhibition of human CAKI-1 cells assessed as cell growth at 10 uM after 48 hrs by sulforhodamine B assay. The format is functional. As to conditions: CAKI-1, 48 h, read-out: Activity. In a few lines: as §1
(In SRB staining, fixed cells bind dye roughly in proportion to their protein.)

The test system of experiment [3] is SNB-19. Nature of the experiment: Growth inhibition of human SNB19 cells assessed as cell growth at 10 uM after 48 hrs by sulforhodamine B assay. The format is functional. As to conditions: SNB-19, 48 h, read-out: Activity. In a few lines:
(§2)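 Single-dose NCI-60 test at 10 µM. Cells were grown in RPMI 1640 with 5% FBS and 2 mM L-glutamine, preincubated 24 h, with T0 plates TCA-fixed. Exposure was 48 h at 37 °C, 5% CO2. Cells were fixed with cold TCA (final 10%, 4 °C, 60 min), stained with SRB and read at 515 nm. Percent growth was taken relative to T0 and untreated control; negative values denote cell kill.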

Experiment [4] has as its system OVCAR-4. The experiment can be described thus: Growth inhibition of human OVCAR4 cells assessed as cell growth at 10 uM after 48 hrs by sulforhodamine B assay. The format is functional. As to conditions: OVCAR-4, 48 h, read-out: Activity. In a few lines:
(§3)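 Single-dose NCI-60 screen: adherent cells in RPMI 1640 with 5% FBS were exposed to 10 µM for 48 h at 37 °C after a 24 h preincubation. They were fixed in situ with cold TCA (10% final), stained with 0.4% SRB in 1% acetic acid, solubilized in 10 mM Tris base, and read at 515 nm. Percent growth was taken relative to time-zero and control plates.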

Experiment [5] concerns SK-MEL-5. The experiment can be described thus: Growth inhibition of human SK-MEL-5 cells assessed as cell growth at 10 uM after 48 hrs by sulforhodamine B assay. The format is functional. As to conditions: SK-MEL-5, 48 h, read-out: Activity. The procedure, abridged:
as §3

Experiment [6] has as its system Malme-3M. Nature of the experiment: Growth inhibition of human MALME-3M cells assessed as cell growth at 10 uM after 48 hrs by sulforhodamine B assay. The format is functional. As to conditions: read-out: Activity. The procedure, abridged: as §3
Experiment [7] relates to LOX IMVI. The experiment can be described thus: Growth inhibition of human LOXIMVI cells assessed as cell growth at 10 uM after 48 hrs by sulforhodamine B assay. The format is functional. As to conditions: read-out: Activity. In a few lines: as §1
The subject of experiment [8] is UACC-257. The experiment can be described thus: Growth inhibition of human UACC257 cells assessed as cell growth at 10 uM after 48 hrs by sulforhodamine B assay. The format is functional. As to conditions: UACC-257, 48 h, read-out: Activity. In a few lines:
as §2

For experiment [9], the system named is SF-539. Nature of the experiment: Growth inhibition of human SF539 cells assessed as cell growth at 10 uM after 48 hrs by sulforhodamine B assay. The format is functional. As to conditions: SF-539, 48 h, read-out: Activity. In a few lines: as §3
Experiment [10] can be described thus: Growth inhibition of human NCI-ADR-RES cells assessed as cell growth at 10 uM after 48 hrs by sulforhodamine B assay. As to conditions: read-out: Activity. The format is functional. In a few lines: as §3
The subject of experiment [11] is MCF7. Nature of the experiment: Antiproliferative activity against human MCF7 cells by MTT assay. The format is functional, cell-based. In a few lines:
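Cells plated at 8 × 10^3/well (MDA-MB-231) or 10^4/well (MCF7) in 96-well plates. Compounds fed in media with 5% FBS (MDA-MB-231) or 1% FBS (MCF7). MTT read-out of viable cells.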
Background: Formazan colour is commonly taken as a measure of viable cells.

Experiment [12] deals with HOP-62. Nature of the experiment: Growth inhibition of human HOP62 cells assessed as cell growth at 10 uM after 48 hrs by sulforhodamine B assay. As to conditions: HOP-62, 48 h, read-out: Activity. The format is functional. The procedure, abridged:
as §1

What is called IC50 is the point on the concentration scale where inhibition reaches its midpoint. Low readings indicate greater potency in that assay, high ones weaker potency in that assay. Consider `CC(C)=CCC/C(C)=C/CC/C(C)=C/CC[C@]1(C)CCc2c3c(cc(C)c2O1)OCN(CCCCCCCCCCO)C3`, for which the growth at 10 µM in experiment [1] is 99%; in experiment [2] it was 77.9%; in experiment [3], 98.9%; in experiment [4], 92.1%; in experiment [5] it was 85.2%; in experiment [6], 101%. Also, the growth at 10 µM came to 87.3% in [7]; 81.4% in experiment [8]; 98.3% in experiment [9]; 99.9% in [10]; 107% in experiment [12]. Moreover, in experiment [11], the midpoint of inhibition, the IC50, lay at 4.6 µM.

Turning to `CC(C)=CCC/C(C)=C/CC/C(C)=C/CC[C@]1(C)CCc2c3c(c(C)c(C)c2O1)OCN(CCCCCCCCCCCCO)C3`, the growth at 10 µM in experiment [1] was 103%; in [2] it was 96.2%; in experiment [3], 104%; in [4], 107%; in experiment [5], 92.8%; in experiment [6], 101%. Moreover, the growth at 10 µM in experiment [7] is 100%; in [8] it was 104%; in experiment [9], 111%; in experiment [10], 97.9%; in experiment [12], 104%. For the same compound, the IC50 in [11] was > 20 µM.

For `COc1ccc(CCNCc2c(O)c(C)c(C)c3c2CC[C@@](C)(CC/C=C(\C)CC/C=C(\C)CCC=C(C)C)O3)cc1OC`, the growth at 10 µM in experiment [1] turned out to be 121%; in experiment [2], 86.6%; in experiment [3] it was 89.6%; in [4] it was 84%; in experiment [5] it was 108%; in experiment [6], 120%. Also, the growth at 10 µM in experiment [7] was 52.9%; in experiment [8], 107%; in experiment [9], 97%; in experiment [10], 91.4%; in experiment [12] it was 115%.

For `CC(C)=CCC/C(C)=C/CC/C(C)=C/CC[C@]1(C)CCc2c(CNCCc3ccc(O)cc3)c(O)c(C)c(C)c2O1`, the growth at 10 µM amounted to 133% in experiment [1]; 86.1% in experiment [2]; 99.8% in experiment [3]; 91% in experiment [4]; 111% in [5]; 110% in experiment [6]. The growth at 10 µM came out at 63.9% in experiment [7]; 102% in experiment [8]; 113% in [9]; 95% in [10]; 105% in [12].

For `COc1ccc(CCN2COc3c(C)c(C)c4c(c3C2)CC[C@@](C)(CC/C=C(\C)CC/C=C(\C)CCC=C(C)C)O4)cc1OC`, the growth at 10 µM in experiment [1] stood at 198%; in experiment [2], 88.5%; in experiment [3], 104%; in experiment [4], 98.4%; in experiment [5], 107%; in experiment [6], 93.6%. Besides, the growth at 10 µM in [7] is 98.6%; in experiment [8], 105%; in experiment [9], 103%; in experiment [10] it was 101%; in experiment [12], 85.7%. Besides, in [11], the IC50 was > 20 µM.

As for `CC(C)=CCC/C(C)=C/CC/C(C)=C/CC[C@]1(C)CCc2c3c(c(C)c(C)c2O1)OCN(CCCCCCCCCCO)C3`, the growth at 10 µM in experiment [1] turned out to be 96.5%; in experiment [2] it was 78.9%; in [3], 95.7%; in experiment [4], 105%; in [5], 95.6%; in [6], 105%. Moreover, the growth at 10 µM in experiment [7] came to 93.6%; in [8] it was 102%; in [9], 97.6%; in experiment [10], 99.2%; in experiment [12], 90%. In experiment [11], this compound yielded a concentration for half-maximal inhibition (IC50) of 19.4 µM.

As for `CC(C)=CCC/C(C)=C/CC/C(C)=C/CC[C@]1(C)CCc2cc(O)c(C)c(C)c2O1` [GAMMA-TOCOTRIENOL], the growth at 10 µM amounted to 102% in experiment [1]; 89.5% in [2]; 114% in experiment [3]; 102% in [4]; 99.1% in experiment [5]; 92.5% in [6]. Also, the growth at 10 µM is 90% in experiment [7]; 123% in experiment [8]; 101% in experiment [9]; 96.9% in [10]; 108% in experiment [12]. The compound further had an IC50 in experiment [11] of 7.1 µM.

For `CC(C)=CCC/C(C)=C/CC/C(C)=C/CC[C@]1(C)CCc2c3c(cc(C)c2O1)OCN(CCCCCCCCCCCCO)C3`, the growth at 10 µM in experiment [1] amounted to 93.2%; in [2], 78.3%; in [3], 92.7%; in [4] it was 77.5%; in experiment [5], 58.1%; in experiment [6] it was 106%. The growth at 10 µM was 67.1% in experiment [7]; 64.3% in experiment [8]; 102% in experiment [9]; 79.9% in experiment [10]; 86.9% in experiment [12]. In addition, the IC50 in [11] is > 20 µM.

For the compound `CC(C)=CCC/C(C)=C/CC/C(C)=C/CC[C@]1(C)CCc2c3c(c(C)c(C)c2O1)OCN(CCc1ccc(O)cc1)C3`, the growth at 10 µM in experiment [1] stood at 91.8%; in experiment [2], 84.2%; in [3], 94.1%; in experiment [4] it was 81.4%; in [5], 115%; in experiment [6] it was 114%. The growth at 10 µM in experiment [7] is 30.3%; in experiment [8], 93.6%; in [9], 104%; in [10] it was 83.6%; in experiment [12], 112%. This compound also returned an IC50 in experiment [11] of 10.6 µM.

For the origin of these results see ChEMBL document CHEMBL2380254, “Optimization of tocotrienols as antiproliferative and antimigratory leads” (Eur J Med Chem, 2013).
